Data published in ChEMBL document CHEMBL1134794, “Discovery of inhibitors of cell adhesion molecule expression in human endothelial cells. 1. Selective inhibition of ICAM-1 and E-selectin expression” (J Med Chem, 2001).
In brackets after ≈: the same amount, converted by molar mass.

What was measured:
[1] = In vitro cellular toxicity against human umbilical vein endothelial cells (HUVEC) in MTS assay; type: cell-based
[2] = Area under curve against time (0-8 hr) in rat; type: ADME, organism-based; set-up: time < 8 hr; conditions: in vivo
How it was run: (§1)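 Rats given a single oral dose of 5 mg/kg, no intravenous arm. Plasma drug concentrations followed over time and analysed by HPLC. Values are means (±SEM, n=3).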

[3] = Half-life was measured in rat; type: ADME, organism-based; conditions: in vivo; how it was run: as §1
[4] = Mean plasma concentration measured in rat; type: ADME, organism-based; how it was run: as §1
[5] = Maximum time taken to reach mean plasma concentration, measured in rat; type: ADME, organism-based; how it was run: as §1
[6] = Aqueous solubility was determined at pH 7.4; type: physicochemical; conditions: buffer
How it was run: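 Solubility determined in 0.05 M NaH₂PO₄ buffer at pH 7.4.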

Row | SMILES | IC50 [1] | other results
1 | NC(=O)c1cc2c(Sc3ccccn3)cncc2s1 | > 100 µM | –
2 | CCc1cc2c(SCc3ccccc3)ncnc2s1 | > 100 µM | –
3 | Cc1ccc(Sc2cncc3sc(C(=N)S)cc23)cc1 | 51 µM | –
4 | Cc1ccc(Sc2cncc3sccc23)cc1 | 5.8 µM | –
5 | Cc1ccc(Sc2cncc3sc(C(N)=O)cc23)cc1C | > 100 µM | –
6 | CCc1cc2c(Sc3nnc(C)s3)ncnc2s1 | 51 µM | –
7 | Cc1ccc(Sc2cncc3sc(C(N)=O)cc23)cc1 | 152 µM | AUC at 8 h [2]: 131 ng·h/mL; half-life [3]: 60 min; Cmax [4]: 78 ng/mL; Tmax [5]: 15 min; solubility [6]: 400 µg/mL (≈ 1330 µM)
8 | Cc1ccc(Sc2ccnc3sc(C(N)=O)cc23)cc1 | 44 µM | –
9 | CCc1cc2c(Cl)ncnc2s1 | > 100 µM | –
10 | Cc1cccc(Sc2cncc3sc(C(N)=O)cc23)c1 | 96 µM | –
11 | Cc1ccc(Sc2cncc3sc(C(=O)NN)cc23)cc1 | 82 µM | –
12 | CCc1cc2c(O)ncnc2s1 | > 100 µM | –
13 | CCc1cc2c(Sc3nnc(N)s3)ncnc2s1 | 95 µM | –
14 | Cc1ccc(Sc2cncc3sc(/C=N/OCC(=O)O)cc23)cc1 | 84 µM | –
15 | Cc1ccc([S+]([O-])c2cncc3sc(C(N)=O)cc23)cc1 (centres undefined) | – | AUC at 8 h [2]: 1240 ng·h/mL; Cmax [4]: 476 ng/mL; Tmax [5]: 25.2 min
16 | Cc1ccc(Sc2cncc3sc(C(=O)O)cc23)cc1 | – | AUC at 8 h [2]: 2950 ng·h/mL; Cmax [4]: 751 ng/mL; Tmax [5]: 19.8 min
17 | CCc1cc2c(NCc3ccccc3)ncnc2s1 | 72 µM | –
18 | NC(=O)c1cc2c(Sc3ccc(C(F)(F)F)cc3)cncc2s1 | 95 µM | –
19 | Cc1ccc(Sc2cncc3sc(C(=O)NCCCN4CCOCC4)cc23)cc1 | 68 µM | –
20 | Cc1ccc(Sc2cncc3sc(C(N)=O)cc23)c(C)c1 | > 10 µM | –
